Assay results from ChEMBL document CHEMBL4513216, “Probing the Open Global Health Chemical Diversity Library for Multistage-Active Starting Points for Next-Generation Antimalarials” (ACS Infect Dis, 2020).

assay: Toxicity liver stage against HepG2, at 10uM; assay type: cell-based; set-up: test concentration 10 uM, cell line HepG2-A16-CD81EGFP; conditions: human, HepG2-A16-CD81EGFP cells; read-out: INHIBITION
In short: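 Uninfected HepG2-A16-CD81EGFP cells, 3 × 10^3 per well, 1536-well, plated on prespotted compound at 10 μM final, parasite-free screening media added to match infected plates; puromycin 10 μM positive, DMSO 0.5% negative; run in parallel with 48 h PbLuc assay at 37 °C, 5% CO2; viability by CellTiter-Glo luminescence, normalized to controls.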

SMILES	cytotoxicity at 10 µM
CC(C)CCN1CC[C@H](c2nnc(Cc3c[nH]c4ccccc34)o2)C1	0.167%
O=C(NC1CCS(=O)(=O)C1)c1cn(C2CC2)c(=O)c2ccccc12 (stereo not given)	-5.65%
Cc1ccncc1NC(=O)C1CSc2ncc(C)c(=O)n2C1 (stereo not given)	-6.53%
CCNC(=O)N1CCC2(CC1)CCn1c(C3CC3)cnc12	1.89%
Cn1cccc1C(=O)N1CC[C@H]2[C@@H]1CCC(=O)N2c1ccccc1	-6.53%
O=S(=O)(c1ccccc1)N1C[C@@H]2COC[C@]2(COCC2CC2)C1	10.2%
CC(C)CNC(=O)N1CCOC2(CCNCC2)C1	9.28%
CS(=O)(=O)NCC1OCCc2cn(CC3CC3)nc21 (stereo not given)	8.19%
c1ccc(CN2CCOC3(CCCN(c4nccs4)C3)C2)cc1 (stereo not given)	13.7%
Cn1ncc2c1C(COCC1CC1)CN(Cc1cccnc1)C2 (stereo not given)	11.4%
Cc1c(C)n(Cc2ccncc2)c2nc3c(c(N)c12)CCCC3	1.4%
CCc1cc(=O)n(CC(=O)N2CCCCC2)c(-c2cccc(F)c2)n1	11.4%
CCOC(=O)Cn1ccc(NC(=O)Cc2ccccc2F)n1	3.33%
Cc1nc(NCc2nonc2C)cc(C(C)Cn2nc(C)c(C)c2C)n1 (stereo not given)	7.03%
CCOc1ccc(CN2CCC(c3nc(C)cc(C)n3)C2)cc1CO (stereo not given)	2.75%
CS(=O)(=O)N1CCCC(c2cncc(Nc3ccccn3)n2)C1 (stereo not given)	0.609%
CC(=O)N1CCCC(Cc2cncc(Br)c2)C1 (stereo not given)	-9.02%
C[C@]1(O)CCN(Cc2cccnc2)C[C@@H]1Oc1cccc(F)c1	-8.22%
CCCC(=O)N1CCc2nc3cc(OC)c(OC)cc3c(=O)n2CC1	-13.2%
Cc1nccc(C2CN(Cc3cc[nH]n3)CCO2)n1 (stereo not given)	-6.92%
O=C(NC1CCCCC1)N1CCn2c(nnc2C2CCCN2)C1 (stereo not given)	0.336%
O=C1CC2(CCN(C(=O)c3ccccc3)C2)Nc2ccccc2N1 (stereo not given)	9.98%

SMILES	cytotoxicity at 10 µM
CN1Cc2ccccc2NC(=O)C12CCNC2 (stereo not given)	6.75%
CCN(CC)C(=O)CSc1ncc[nH]1	-9.94%
Cc1ccc(S(=O)(=O)Nc2ccc(N3CCSCC3)c(C(=O)O)c2)s1	3.54%
Cc1ccccc1-n1nccc1NC(=O)CCOC(C)C	0%
Cc1ncc(S(=O)(=O)Nc2ccnn2C2CCCCC2)[nH]1	-6.82%
O=C(CSCc1ccccn1)NCC1CCN(C2CC2)C1 (stereo not given)	-14.8%
NC(=O)CCN(CC(=O)NCc1ccccn1)c1ccc(F)cc1	7.98%
CC(=O)Nc1ccc(CNCC(O)c2ccc(C)cc2)cc1 (stereo not given)	-0.684%
CCCN1CCC(N(C)CCC(=O)Nc2ccccc2SC)CC1	15.5%
Cc1csc(CNC(=O)NCC(C)Cn2nc(C)cc2C)n1 (stereo not given)	3.26%
OC(CNCCn1cccn1)COc1ccc2ccccc2c1 (stereo not given)	-26.4%
O=C(c1sccc1C1CC1)N1CCN(c2cnccn2)CC1	-2.92%
CN(C)C(=O)Cn1cc(C#N)c(=O)c2cc(Br)ccc21	15.7%
CCc1nc2n(n1)CCCC2Nc1nc(C2CC2)ns1 (stereo not given)	3.03%
Cc1ccc(N2CCCC(N(C)Cc3noc(C4CC4)n3)C2)nn1 (stereo not given)	1.6%
CSC(C)(C)CNC(=O)NC1CCN(CC2CC2)C1 (stereo not given)	0.811%
COCc1ccc(C(=O)N(CCC#N)Cc2ccccn2)cc1	14%
COC(C)c1noc(CN2CCCNCC2)n1 (stereo not given)	5.6%
COc1cccc(SCC(=O)N2CCC(N3CCCC3=O)CC2)c1	-9.41%
CC(C)CN1C(=O)C2(CCCC2)NC1c1c[nH]nc1-c1cccnc1 (stereo not given)	7.76%
Cc1cc(=O)c(C(=O)N2CCN(C)c3ccccc3C2)c[nH]1	3.53%
Cc1ccc2c(c1)OCCCC2NCc1nccn1CC(C)C (stereo not given)	-0.77%

SMILES	cytotoxicity at 10 µM
O=C(c1ncncc1Cl)N1CCN(c2ccc(Cl)cc2)CC1	-2.72%
CCn1c(CN(C)CC(F)(F)F)nc2c(F)cccc21	-5.35%
Cc1nn(C)cc1C(=O)Nc1cccc(CN2CCC(CO)CC2)c1	-10.2%
COCCN1C(=O)CC[C@@H]2[C@@H]1CCN2S(=O)(=O)C1CC1	-98.4%
O=C(c1ccncn1)N1CCC[C@]2(C[C@@H](OCc3ccccn3)CO2)C1	-72.9%
O=C(c1cscn1)N1CC[C@H]2C[C@@H](c3ccncn3)O[C@@H]2C1	-76.6%
COc1ccc(-n2cccn2)c(CN2CCC3(CCCN(C)C3=O)C2)c1 (stereo not given)	10.2%
OC[C@@H]1CCCN1c1ccc(-c2nc(CCc3ccccc3)no2)cn1	-0.134%
CC(C)c1nc(CN(C)C(=O)Cn2nc3ccccc3n2)no1	10.2%
CCN(CC)CCCNc1nccc(-c2cn(C)nc2C)n1	-2.92%
CC(=O)N1CC2(CCN(c3ccc4ccccc4n3)CC2)CC1C(=O)O (stereo not given)	5.33%
CCC[C@H]1CN(S(=O)(=O)c2cc(C)ccc2F)C[C@@H]1N	2.33%
N[C@@H](Cc1c[nH]cn1)C(=O)N1CCC(Oc2ccc(Cl)cc2)CC1	-2.13%
CN(Cc1nc(Cc2cccc(C(F)(F)F)c2)no1)C1CCCCC1	1.99%
Cc1ccc(Cl)c(NC(=O)c2cccc(CN3CC[C@H](O)C3)c2)c1	-11.9%
CCc1c(C)nn(CCN2CC3(CCOC3)CCC2=O)c1C (stereo not given)	1.94%
OCC(O)CN(CCN1CCOCC1)Cc1ccco1 (stereo not given)	-4.7%
O=C(Nc1ccc(-n2cccn2)cc1)N1C[C@H](O)[C@@H](N2CCOCC2)C1	-45.9%
Cc1ccc2nccc(C(=O)N3CCOC(CCN(C)C)C3)c2c1 (stereo not given)	10.8%
CCCS(=O)(=O)N1CCC2(CC1)CC(=O)N(CCCc1ccccc1)C2	8.35%
O=C1NCC(c2ccc(F)cc2)Cc2[nH]c(CCN3CCCC3)nc21 (stereo not given)	-0.65%
COc1ccc(F)cc1C(=O)C1CCCN(Cc2ccc(C)s2)C1 (stereo not given)	-1.84%

SMILES	cytotoxicity at 10 µM
CC(C)(C)c1ccc(-c2n[nH]c3c2CN(CC2CCOC2)CC3)cc1 (stereo not given)	-40.1%
CCN1CC(C(=O)NCCn2cccc2)CC1=O (stereo not given)	-4.72%
c1ccc(C(CC2CN(Cc3ncc[nH]3)CCO2)c2ccccc2)cc1 (stereo not given)	-0.73%
c1ccc2c(c1)CC(n1ccnc1-c1cc3n(n1)CCNC3)CO2 (stereo not given)	4.58%
OC1(c2cn(CC3CCN(C4CCSC4)CC3)nn2)CCCC1 (stereo not given)	0.445%
CCc1[nH]c2ccc(CNC(=O)Cc3c(C)nc(N)nc3C)cc2c1C	2.02%
CCc1cnc(N)nc1NCc1ccc(OC)c(OC)c1	3.48%
CC(C)(C)N1CC(C(=O)N2CCN(CCc3ccccc3)CC2)CC1=O (stereo not given)	23.4%
Cc1nnc(SCc2ccccn2)s1	-9.13%
Cc1cc(C)n(CNc2nonc2C(N)=O)n1	-13%
Clc1ccccc1-c1nc(CNC2CCc3ncnn3C2)co1 (stereo not given)	-7.6%
COc1ccc(C(O)CNC(=O)NCCc2csc(C)n2)cc1 (stereo not given)	-6.16%
O=C(C1CCCN1Cc1nc(-c2ccco2)no1)N1CCSCC1 (stereo not given)	-5.8%
CCOc1ccccc1N1CCN(C(=O)c2cc[nH]n2)CC1	-11%
Cn1cc(C2CCCN2C(=O)COCCOc2ccccc2)cn1 (stereo not given)	-16.3%
Cc1cnn(CC2CN(c3nc4ccccc4o3)CCO2)c1 (stereo not given)	-16.5%
CCc1noc(C(C)N2CCC(N3CCCCC3)CC2)n1 (stereo not given)	-4.8%
NC(=O)C1CCCN(c2ccc(CNC(=O)c3csnn3)cc2)C1 (stereo not given)	-2.18%
COC(=O)C(c1cc(F)ccc1F)N(C)C(=O)c1cnc(C)cn1 (stereo not given)	0.111%
Cc1nc(C)n(CC2CCCN(CCCc3ccccc3)C2)n1 (stereo not given)	-6.02%
Nc1cc2c(nn1)CCN(C(=O)c1cccc3c1OCCO3)C2	-8.72%
O=C(NCCn1ccnc1)c1ccn(-c2cccc(F)c2)n1	-5.28%

SMILES	cytotoxicity at 10 µM
CCN(CC1CCOC1)C(=O)Nc1ccc(N2CCCC2)nc1 (stereo not given)	-7.1%
Cc1cnn(C2CCCN(C(=O)c3cn4cccnc4n3)C2)c1 (stereo not given)	-11.4%
COCCOc1cccc(C(=O)N2CCCC(n3ccnc3C)C2)c1 (stereo not given)	-12%
COc1c(C2CCCN2C(=O)c2c[nH]c3ncccc23)c(C)nn1C (stereo not given)	-6.49%
COc1ccccc1OCC(=O)NS(=O)(=O)c1ccccc1Br	-9.8%
Cc1cc(C[C@@H]2CCC[C@H]2NCc2ccccc2C)on1	-5.28%
Cc1cc(C(=O)N2CC[C@]3(C[C@@H](OCc4ccccn4)CO3)C2)c(C)o1	-78.7%
c1cnc(N2CCO[C@H]3[C@H](OCCN4CCCC4)CC[C@@H]32)nc1	-11.8%
Cc1cc(C(=O)N2CCc3ncc(CN4CCCC4)n3CC2)no1	-108%
Cc1cc(CN2C[C@@H]3COC[C@]3(CNS(C)(=O)=O)C2)no1	-71.2%
Cn1cc(CN2C[C@H]3CCN(C(=O)c4cscn4)C[C@H]3C2)cn1	4.12%
O=C(NCC1CC1)[C@@H]1CCO[C@@H]2CCN(c3ncccn3)C[C@@H]21	7.64%
COc1ncc(C2(O)CCN(Cc3cccc(F)c3F)CC2)c(OC)n1	-8.33%
O=C([C@H]1C[C@H]2OCC[C@H]2N(CCc2ccccc2)C1)N1CCCO1	-72.8%
O=C(c1ccc(F)cc1)N1CCN2C[C@H](Oc3cccnc3)C[C@H]2C1	3.77%
COc1cc(CNCC(O)c2cccc(F)c2)cc2c1OCO2 (stereo not given)	-6.31%
CC(C)CC(=O)N1C[C@@H]2CCN(c3ncccn3)C[C@@H]2C1	-1.63%
Cc1ncsc1CN1Cc2cn(C)nc2C(COCC2CC2)C1 (stereo not given)	-67.3%
Cc1occc1C(=O)N1CCOCC2(CCN(C3CCOCC3)C2)C1 (stereo not given)	1.47%
c1cnc(N2CCCC3(CCN(CC4CC4)C3)C2)nc1 (stereo not given)	-76.9%
COCCN1CCC2(CC1)CC(Nc1ccc(C)nn1)CO2 (stereo not given)	-0.818%
CCN1CCC2(CC1)CC(NCc1ccncc1)c1ccccc1O2 (stereo not given)	0.254%
